Hits are enriched below; roughly 2.9% of the tested compounds scored in any of these assays.
Cneo AK release: Cryptococcus neoformans lysis via adenylate kinase release; AID 651654; C. neoformans lysis, adenylate kinase release luminescence, 4 h; normalised: neutral wells 0, clomiphene wells 100; hit rate 0.2% among 360,000; lysis activity, % at 15 µM;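 active = mean lysis activity across replicates of at least 80%, whatever share of replicates individually reach that level; inactive = mean lysis activity below 80%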
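Assay system: C. neoformans cells. Amount: yeast cell density of 5 × 10^6 cells/mL. Technique: AK luminescence. Buffer or medium: YPD. Times: static 4 h at 37 °C with compound, 1 h detection. Dosing: single-point compound dose. Read-out: lysis from increased AK signal.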
PAX8 inh HTS: lowers PAX8-driven luciferase in RMG-I cells. RMG-I TPO-luciferase reporter, SteadyGlo, 24 h. inhibition, % at 12.6 µM. hit rate 1.2% among 360,000;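 active = mean replicate inhibition at least 60% with every replicate also reaching 60%; inconclusive = only one of the two criteria is met; inactive = mean below 60% and not all replicates reaching 60%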;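 also: luciferase light reporting Pax8 driven TPO promoter activity; plate controls were median of neutral control wells for no effect and mitoxantrone controls for full effect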
dFosB activator: mouse delta FosB homodimer activation; AID 493131; activation, % at 25 µM; purified delta FosB, TAMRA-CDK5 oligo fluorescence polarization; percent of positive-control signal above neutral wells; hit rate 0.99% among 340,000;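 active = mean activation above about 17%, with every replicate also reaching it, limit read from the data, passing the limit was not always enough; inconclusive = only one of the two conditions met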
CDK5 p35 inh: inhibitors of human CDK5/p35 kinase; Q00535+Q15078; Recombinant CDK5/p35, ADP-Glo luminescence, 60 min; inhibition, % at 10 µM; hit rate 0.01% among 330,000; AID 488839;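 active = highest replicate inhibition of at least 50% and at least 75% of replicates reaching 50%; inconclusive = only one of the two criteria met; inactive = both criteria failed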;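 also: plate controls were DMSO neutral control for no effect and GW8510 at 10 µM for full effect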
Target sequence (Q00535 whole entry, looked up): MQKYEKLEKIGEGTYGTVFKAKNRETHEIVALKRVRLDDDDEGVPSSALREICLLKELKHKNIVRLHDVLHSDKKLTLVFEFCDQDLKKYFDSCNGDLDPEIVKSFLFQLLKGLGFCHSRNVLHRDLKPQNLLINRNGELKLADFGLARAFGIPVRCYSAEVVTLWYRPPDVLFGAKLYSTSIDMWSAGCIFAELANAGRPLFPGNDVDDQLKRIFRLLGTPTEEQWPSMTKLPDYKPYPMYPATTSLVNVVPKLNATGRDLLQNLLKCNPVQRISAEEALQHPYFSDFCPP
Target sequence (Q15078 whole entry, looked up): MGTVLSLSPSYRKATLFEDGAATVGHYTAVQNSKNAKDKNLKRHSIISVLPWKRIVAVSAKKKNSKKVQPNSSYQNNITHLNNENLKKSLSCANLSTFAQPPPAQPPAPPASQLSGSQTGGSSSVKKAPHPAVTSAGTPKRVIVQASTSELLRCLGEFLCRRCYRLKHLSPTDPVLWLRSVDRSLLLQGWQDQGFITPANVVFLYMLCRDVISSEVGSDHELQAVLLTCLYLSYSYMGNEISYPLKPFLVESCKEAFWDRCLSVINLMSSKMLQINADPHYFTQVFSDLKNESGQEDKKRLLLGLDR
INS-1E GSIS act: primary screen for activators of insulin secretion dependent on glucose, INS-1E cells, GLuc reporter luminescence. activation, % at 16.6 µM. hit rate 0.61% among 370,000. AID 743287. INS-1E GLuc reporter insulin secretion, 2-3 h;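 active = lowest replicate activation of at least 40%, so every replicate reaches that level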;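 also: 0% = median of neutral control wells and 100% = median of IBMX positive control wells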
HIV Env fusion: HIV envelope-mediated fusion inhibition; inhibition, % at 12.3 µM; hit rate 1.1% among 360,000; HeLa-JRFL Env/CEM21 cell fusion, luciferase;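 active = mean replicate inhibition score of at least 50 and every replicate individually at or above 50; inconclusive = only one of the two criteria met; inactive = mean below 50 and not all replicates reaching 50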;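 also: 0% = plate neutral controls and 100% = maraviroc near 300 nM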
* marks the source's active call; other numbers are inactive results; ? = inconclusive; / = not tested or not shown; [ ] = dose if it differs, or a comment.

SMILES | Cneo AK release | PAX8 inh HTS | dFosB activator | CDK5 p35 inh | INS-1E GSIS act | HIV Env fusion
O=C(Nc1ccc(F)cc1)N1CCCCN2[C@H](C1)[C@@H](c1ccc(C#Cc3ccccc3)cc1)[C@@H]2CO | -1 | 42 | / | / | 12 | /
C[C@@H]1CN([C@@H](C)CO)C(=O)c2cc(NC(=O)CCC(F)(F)F)ccc2O[C@H]1CN(C)Cc1ccc(C(F)(F)F)cc1 | 57 | 9 | / | / | -16 | /
CN(C(=O)CSc1nc(O)cc(=O)n1-c1ccccc1F)c1ccccc1 | 1 | 10 | -6 | 2 | 2 | 65*
O=C(CCC(=O)N1CCN(S(=O)(=O)c2ccc3ccccc3c2)CC1)Nc1cc(Cl)cc(Cl)c1 | / | 48 | -2 | 1 | -31 | 85*
COc1ccc(OC)c(/C=C/C(=O)OCC(=O)NCc2cccs2)c1 | 5 | 3 | -2 | 1 | 14 | /
COc1ccccc1CCn1cnc(-c2ccccc2F)c1CC(C)C | / | -7 | / | / | 42* | 19
Cc1noc(C)c1S(=O)(=O)N(C)C[C@H]1OCCCC[C@@H](C)Oc2ccc(NC(=O)NC(C)C)cc2C(=O)N([C@@H](C)CO)C[C@H]1C | -7 | 14 | / | / | -11 | -51[16.7 µM]
CCOC(=O)c1c(NC(C)=O)sc2c(OCC(O)CNC(C)(C)C)c(Br)ccc12 (configuration not stated) | -1 | 32 | -26 | -1 | 45* | -55
COc1ccc(S(=O)(=O)N(C)C[C@H]2Oc3ccc(NC(=O)Cc4cn(C)c5ccccc45)cc3CC(=O)N([C@@H](C)CO)C[C@H]2C)cc1 | -2 | / | / | / | 3 | -23[16.7 µM]
COc1ccc(S(=O)(=O)Nc2ccc3c(c2)CC(=O)N([C@H](C)CO)C[C@H](C)[C@H](CN(C)S(=O)(=O)c2ccc(Cl)cc2)O3)cc1 | 6 | -7 | / | / | -8 | 73*[16.7 µM]
O=C(c1ccccc1)c1ccc2nc(-c3ccc(NC(=O)c4ccccc4F)cc3)[nH]c2c1 | 8 | / | 6 | -1 | 197* | /
Oc1c(CN2CCCCC2)cc(COCc2ccccc2)c2cccnc12 | 14 | 64* | 6 | -2 | -10 | -24
COc1cccc(CN2C[C@@H]3N[C@H](C2)C3c2ccc(-c3cccc(C#N)c3)cc2)c1 (some centres not stated) | / | 27 | / | / | -5 | /
O=C1/C(=C/c2cccc([N+](=O)[O-])c2)CSc2ccc(Cl)cc21 | / | -13 | -1 | 1 | -2 | 61*
COc1ccc(NC(=O)N2C[C@@H]3N[C@H](C2)C3c2ccc(-c3cccc(F)c3)cc2)cc1 (some centres not stated) | / | -7 | / | / | -6 | /
COC(=O)CN1C(c2ccc(Cl)cc2)=Nc2ccc(Cl)cc2C1c1ccccc1 (configuration not stated) | / | 21 | -3 | 0 | 0 | 80*
C[C@@H]1CN([C@@H](C)CO)C(=O)c2cc(NC(=O)C3CCCCC3)ccc2O[C@@H]1CN(C)S(=O)(=O)c1ccc(Cl)cc1 | / | -30 | / | / | -9 | ?
CCN(CC)CCOC(=O)/C=C/c1ccccc1 | / | -7 | -2 | 0 | / | -4
CN1/C(=C\C(=O)C[n+]2ccc3ccccc3c2)C(C)(C)c2ccccc21 | / | 78* | -2 | 0 | -30 | 42
CN(C)CC(=O)Nc1ccc2c(c1)[C@H]1C[C@@H](CC(=O)N3CCCCC3)O[C@H](CO)[C@H]1O2 | -1 | -9 | / | / | -2 | -3[16.7 µM]
COc1ccc(CN(C)C[C@@H]2OCCCC[C@@H](C)Oc3ccc(NS(=O)(=O)c4cccs4)cc3C(=O)N([C@@H](C)CO)C[C@H]2C)cc1 | 6 | 10 | / | / | -14 | -8[16.7 µM]
C(=C/c1nccc2c1[nH]c1ccccc12)/c1ccc2c(c1)OCO2 | -1 | -22 | 64* | 0 | 16 | -15
Cc1noc(/C=C/c2ccco2)c1S(=O)(=O)N1CCC(C(=O)NCc2ccco2)CC1 | -2 | 59 | 5 | 0 | / | -106
COC(=O)c1ccccc1NC(=O)c1ccc(Cn2cc(Cl)cn2)o1 | 1 | 10 | -7 | -1 | / | 7
CC(C)NC(=O)Nc1ccc2c(c1)CC(=O)N([C@@H](C)CO)C[C@H](C)[C@H](CN(C)Cc1ccc(-c3ccccc3)cc1)O2 | -4 | 3 | / | / | -1 | -70[16.7 µM]
SMILES | Cneo AK release | PAX8 inh HTS | dFosB activator | CDK5 p35 inh | INS-1E GSIS act | HIV Env fusion
C[C@@H]1CN([C@H](C)CO)S(=O)(=O)c2ccc(/C=C/c3ccccc3)cc2O[C@@H]1CN(C)C(=O)NC1CCCC1 | 11 | 13 | / | / | 0 | -1[16.7 µM]
Cc1ccc(C)c(OCC(O)CN2CCC(Cc3ccccc3)CC2)c1 (configuration not stated) | -5 | 6 | -5 | 2 | / | 55*
COCC(=O)N(C)C[C@H]1Oc2cc(-c3ccc(C#N)cc3)ccc2S(=O)(=O)N([C@H](C)CO)C[C@H]1C | -4 | 8 | / | / | 19 | -1[16.7 µM]
O=C(COC(=O)/C=C/c1ccc(C(F)(F)F)cc1)Nc1ccc2[nH]c(=O)[nH]c2c1 | 0 | -1 | 15 | 1 | 21 | -14
CCC(=O)N(C)C[C@@H]1Oc2cc(-c3ccncc3)ccc2S(=O)(=O)N([C@@H](C)CO)C[C@H]1C | 0 | / | / | / | 1 | -3[16.7 µM]
C[C@H](CO)N1C[C@H](C)[C@H](CN(C)S(=O)(=O)c2cccs2)Oc2ncc(-c3cccc(C(F)(F)F)c3)cc2C1=O | -3 | / | / | / | -13 | 2[16.7 µM]
CN(Cc1ccccc1)c1nc2c(c(=O)[nH]c(=O)n2C)n1Cc1ccccc1 | -2 | / | -9 | -1 | 70* | -16
C[C@H]1CN([C@@H](C)CO)C(=O)Cc2cc(NC(=O)Nc3cccc4ccccc34)ccc2O[C@H]1CN(C)S(=O)(=O)c1cccs1 | 101* | 37 | / | / | 2 | 45[16.7 µM]
C[C@@H]1CCCCO[C@H](CN(C)C(=O)Nc2ccc(F)cc2)[C@@H](C)CN([C@@H](C)CO)C(=O)c2cc(NS(=O)(=O)c3ccc(Cl)cc3)ccc2O1 | 0 | 83* | / | / | -9 | -105[16.7 µM]
CCCN1C[C@H](C)[C@H](OC)CN(C)C(=O)c2ccc(NC(=O)COC)cc2OC[C@H]1C | 5 | -7 | / | / | 2 | 1[16.7 µM]
CN1c2ccc(C#Cc3cccnc3)cc2[C@H]2[C@H](CCN2C(=O)C2CCOCC2)[C@@H]1CO | 5 | -32 | / | / | 12 | /
O=C(NN=C1CCCCC1)c1cc(-c2ccccc2)n[nH]1 | / | 8 | 7 | -3 | 34 | -18
CCCC#Cc1cnc2c(c1)C(=O)N([C@@H](C)CO)C[C@@H](C)[C@H](CN(C)C(=O)Cc1ccncc1)O2 | 0 | / | / | / | 8 | 18[16.7 µM]
N#Cc1ccc(-c2ccc(OCC(=O)Nc3cccnc3)cc2)cc1 | 7 | -13 | -18 | -1 | 49 | 59*
COc1ccc(/C=C/C(=O)OCC(=O)Nc2cc(S(=O)(=O)N(C)C)ccc2Cl)cc1 | 0 | -23 | -6 | 0 | -2 | -4

Screens (PubChem BioAssay)
